MsrA act: activators of bovine methionine sulfoxide reductase A; purified bovine MsrA, absorbance read-out; 360,000 compounds, 0.3% hits; activation, % at 10.6 µM; AID 602163; in the data active = activation above about 7.5%;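 note: 0% = vehicle and 100% = reference activator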
IMP-1 inhibitor: inhibitors of Pseudomonas aeruginosa IMP-1 metallo-beta-lactamase. 290,000 compounds, 0.45% hits. inhibition, % at 5.6 µM. purified IMP-1, nitrocefin hydrolysis, epi-absorbance fluorescence;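 active = inhibition above the mean plus 3 SD of all compounds in the same screening run, cut at about 4.5% in these data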;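 note: 0% = IMP-1 with DMSO and 100% = DMSO wells lacking enzyme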
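System: purified recombinant IMP-1 beta-lactamase. Medium: Zinc- and detergent-supplemented HEPES buffer, pH 7.1. Compound: one 5.6 µM dose […]. Schedule: 15 min preincubation plus 25 min reaction at 25 °C. Technique: Epi-absorbance fluorescence, 480 nm excitation, 530 nm emission.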
VIM-2 inhibitor: blocks Pseudomonas aeruginosa VIM-2 metallo-beta-lactamase; purified VIM-2, nitrocefin hydrolysis, epi-absorbance fluorescence; inhibition, % at 5.6 µM; 290,000 compounds, 0.89% hits;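 active = inhibition above the mean of all tested compounds plus 3 SD, cutoff set per screening run, cut at about 7.5% in these data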;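 note: red hydrolysis product quenches plate fluorescence so inhibitors raise well fluorescence; 0% = enzyme with DMSO and 100% = DMSO without enzyme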
MsrA inh: inhibitors of bovine MsrA | purified bovine MsrA, absorbance read-out | inhibition, % at 15.5 µM | 360,000 compounds, 0.75% hits | AID 651718; in the data active = inhibition above about 4.5%;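 note: 0% = vehicle wells with enzyme and 100% = reference inhibitor wells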
PKA-R1A act: activates the PKA-R1A holoenzyme complex; 340,000 compounds, 0.083% hits; AID 504707; PKA-R1A dissociation, Cy5-IP20 fluorescence polarization; scaled: DMSO 0%, 113 µM cGMP 100%; P00514+P68181; activation, % at 11.4 µM;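 active = percent activation above the mean of all tested compounds plus 3 SD, cut at about 19% in these data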;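 note: higher means more PKAc released from R1A so a rise in polarization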
PKA-R2B activ: PKA-R2B complex activation. P22694+P31323. PKA-R2B holoenzyme dissociation, Cy5-IP20 fluorescence polarization; R2B truncated from residue 108, S112A mutant; 0% DMSO only, 100% 113 µM cGMP. activation, % at 11.4 µM. 340,000 compounds, 0.079% hits. AID 504700;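 active = activation above a cutoff set at the mean over all compounds plus 3 SD, cut at about 18% in these data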;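 note: higher means more holoenzyme dissociation and a rise in polarization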
Target sequence (P31323 whole entry, looked up, other chains not shown, the tested form may be a part): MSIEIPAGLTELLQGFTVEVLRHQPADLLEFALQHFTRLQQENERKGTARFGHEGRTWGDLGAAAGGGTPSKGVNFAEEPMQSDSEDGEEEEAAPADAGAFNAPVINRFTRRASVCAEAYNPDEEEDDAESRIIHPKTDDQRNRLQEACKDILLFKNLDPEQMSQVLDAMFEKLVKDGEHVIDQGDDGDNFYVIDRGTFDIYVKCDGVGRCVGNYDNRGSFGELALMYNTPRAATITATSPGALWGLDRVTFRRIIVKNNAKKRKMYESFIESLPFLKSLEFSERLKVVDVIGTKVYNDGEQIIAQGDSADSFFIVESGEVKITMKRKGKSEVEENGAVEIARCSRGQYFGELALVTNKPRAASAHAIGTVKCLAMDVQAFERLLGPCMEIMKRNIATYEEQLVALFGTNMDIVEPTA
* hit, by the source's call. Hits are enriched below; roughly 2.1% of the tested compounds scored in any of these assays.

For Cc1cc(=O)[nH]c(-c2ccccc2)n1 the results were MsrA act -3.4, IMP-1 inhibitor -1.5, VIM-2 inhibitor -2.7, MsrA inh -0.6, PKA-R1A act 6.0 and PKA-R2B activ -4.2.
Screening COc1ccc(C2=Nn3c(nnc3-c3ccccc3OC)SC2)cc1OC1CCOC1 (stereo unspecified) returned MsrA act -1.8, MsrA inh 4.6*, PKA-R1A act -4.5 and PKA-R2B activ -4.2.
CCc1c(C)c2cc(Cl)c(O)c(CN(C)C)c2oc1=O was read as MsrA act -14.7, IMP-1 inhibitor 7.6*, VIM-2 inhibitor -4.9, MsrA inh 3.7, PKA-R1A act -7.7 and PKA-R2B activ 0.9.
For O=C(O)C1=C(C(=O)Nc2cccc(C(F)(F)F)c2)CCCC1 the results were MsrA act -2.5, IMP-1 inhibitor 18.2*, VIM-2 inhibitor 5.4, MsrA inh -1.0, PKA-R1A act -4.1 and PKA-R2B activ -6.9.
Screening Cc1c(/C=N\NC(=O)c2cccc(F)c2)cnn1C returned MsrA act -3.6, IMP-1 inhibitor -2.9, VIM-2 inhibitor -4.2, MsrA inh -0.2, PKA-R1A act -10.3 and PKA-R2B activ -1.9.
O=C1c2cccc3cccc(c23)C(=O)N1c1ccc(O)cc1 was read as MsrA act -3.0, IMP-1 inhibitor -3.2, VIM-2 inhibitor 8.4*, MsrA inh 2.0, PKA-R1A act 5.1 and PKA-R2B activ -1.5.
O=C(Oc1ccccc1)c1c(Cl)cccc1P(=O)(O)O was read as MsrA act 0.0, IMP-1 inhibitor 1.3, VIM-2 inhibitor 8.5*, MsrA inh 1.3, PKA-R1A act 0.7 and PKA-R2B activ -8.1.
Screening O=C(COC(=O)c1c[nH]c2ccccc12)Nc1cccc(F)c1 returned MsrA act -6.1, MsrA inh -0.4, PKA-R1A act -1.5 and PKA-R2B activ 2.1.
For CCOc1ccc([N+](=O)[O-])cc1CNC1CCCCCCC1 the results were MsrA act 0.5, IMP-1 inhibitor 38.8*, VIM-2 inhibitor 0.8, MsrA inh 1.0, PKA-R1A act 8.5 and PKA-R2B activ -13.7.
Screening Cc1cc(=O)[nH]c(NN=Cc2c(Cl)cccc2Cl)n1 returned MsrA act 5.3, MsrA inh 0.8, PKA-R1A act 3.8 and PKA-R2B activ -2.5.
For CC(C)(C)c1cc[n+](C2=C([O-])c3ccccc3C(=O)/C2=N\S(=O)(=O)c2cccs2)cc1 the results were MsrA act 1.7, IMP-1 inhibitor 7.0*, VIM-2 inhibitor 3.3 and MsrA inh 1.9.
Screening O=c1ncn(C2CCCCC2)c(=O)[nH]1 returned MsrA act -12.6, MsrA inh -1.3, PKA-R1A act -8.1 and PKA-R2B activ -2.3.
`O=C(N/N=C/c1cc(Br)ccc1O)c1ccncc1` gave MsrA act -3.2, IMP-1 inhibitor 0.0, VIM-2 inhibitor -1.1, MsrA inh -0.3, PKA-R1A act -3.7 and PKA-R2B activ -4.6.
For CCOC(=O)CNc1nc(OCC#N)nc(N2CCOCC2)n1 the results were MsrA act -5.2, IMP-1 inhibitor 20.0*, VIM-2 inhibitor -1.6, MsrA inh -0.2, PKA-R1A act 2.9 and PKA-R2B activ 2.6.
COCCN(C(=O)CCCc1nc2ccccc2s1)c1c(N)n(CC(C)C)c(=O)[nH]c1=O was read as MsrA act -2.4, MsrA inh 0.3, PKA-R1A act -7.4 and PKA-R2B activ 3.8.
For S=c1[nH]nc(-c2ccc3c(c2)OCO3)n1-c1ccccc1 the results were MsrA act -5.8, IMP-1 inhibitor -3.6, VIM-2 inhibitor 11.2*, MsrA inh 1.8, PKA-R1A act -15.0 and PKA-R2B activ -6.8.
`CC(=O)C1CCN(Cc2ccccc2)CC1` gave MsrA act -11.9, IMP-1 inhibitor -3.9, VIM-2 inhibitor -5.2, MsrA inh 1.5, PKA-R1A act 1.6 and PKA-R2B activ -0.5.
CCN(c1ccc(OC)cc1)S(=O)(=O)c1csc(C(=O)N2CCCC2)c1 was read as MsrA act -2.4, IMP-1 inhibitor -0.9, VIM-2 inhibitor -2.0, MsrA inh -0.9, PKA-R1A act 1.9 and PKA-R2B activ 7.5.
`Cc1cccc(-n2c(-c3ccncc3)n[nH]c2=S)c1` gave MsrA act 2.3, IMP-1 inhibitor -0.1, VIM-2 inhibitor 2.7, MsrA inh 1.1, PKA-R1A act -10.7 and PKA-R2B activ -3.8.
For COc1cccc(/C=N/NC(=O)c2[nH]c(C)c(C(=O)N/N=C/c3cccc(OC)c3O)c2C)c1O the results were MsrA act -8.2, IMP-1 inhibitor -1.6, VIM-2 inhibitor -2.9, MsrA inh 5.0*, PKA-R1A act -3.7 and PKA-R2B activ -7.7.
Screening O=C(O)CCCNc1cc(N2CCN(C(=O)c3ccco3)CC2)c2noc3c2c1C(=O)c1ccccc1-3 returned MsrA act -3.3, IMP-1 inhibitor 8.2*, VIM-2 inhibitor 3.8, MsrA inh 1.6, PKA-R1A act 3.5 and PKA-R2B activ -3.1.
`CCNc1nc(SCC(=O)OC)nc(N2CCOCC2)n1` gave MsrA act -1.5, IMP-1 inhibitor -1.2, VIM-2 inhibitor -1.4, MsrA inh -0.2, PKA-R1A act 10.7 and PKA-R2B activ 2.7.
O=C(O)c1ccccc1NC(c1ccccc1)c1ccc2cccnc2c1O (stereo unspecified) was read as MsrA act -9.7, MsrA inh 0.7, PKA-R1A act 5.6 and PKA-R2B activ -6.5.
`COCC(=O)/C=C1\Sc2ccccc2N1C` gave MsrA act -5.0, IMP-1 inhibitor -0.9, VIM-2 inhibitor -2.6, MsrA inh 5.1*, PKA-R1A act -1.9 and PKA-R2B activ -10.1.
C/C(=N\NC(=O)c1ccc(O)cc1)c1cc2ccccc2o1 was read as MsrA act -4.4, IMP-1 inhibitor -0.2, VIM-2 inhibitor -0.8, MsrA inh 4.6*, PKA-R1A act -4.8 and PKA-R2B activ 10.1.
`COCCn1c(SCC(=O)NC(=O)NCc2ccccc2)nc2ccccc2c1=O` gave MsrA act -5.1, MsrA inh 0.3, PKA-R1A act -4.0 and PKA-R2B activ 0.2.
Cn1c(C(=O)NCCCN2CCN(c3ccccc3F)CC2)cc2c(=O)[nH]c3ccccc3c21 was read as MsrA act -1.8, IMP-1 inhibitor -6.5, VIM-2 inhibitor 10.7*, MsrA inh -0.4, PKA-R1A act 2.6 and PKA-R2B activ -0.6.
CCCCCCCCN1C(=O)[C@@H](CC(=O)NCCc2ccccc2OC)C[C@@]2(C(=O)OC)C1=C[C@H](C1CCCC1)O[C@@H]2C was read as MsrA inh 0.2.
For CC1C/C(=C\c2cccnc2)C(=O)/C(=C/c2cccnc2)C1 (stereo unspecified) the results were MsrA act -10.2, IMP-1 inhibitor -4.4, VIM-2 inhibitor 1.4, MsrA inh 5.2*, PKA-R1A act -9.4 and PKA-R2B activ -2.8.

Screens: PubChem, The Scripps Research Institute Molecular Screening Center
